ChEMBL document CHEMBL4715734, “Discovery of the Potent and Selective M1 PAM-Agonist N-[(3R,4S)-3-Hydroxytetrahydro-2H-pyran-4-yl]-5-methyl-4-[4-(1,3-thiazol-4-yl)benzyl]pyridine-2-carboxamide (PF-06767832): Evaluation of Efficacy and Cholinergic Side Effects” (J Med Chem, 2016)
≈ marks a conversion by molar mass, not a printed value.

Assays:
[1] = Unbound brain concentration in CD-1 mouse at 10 mg/kg, sc measured after 2 hrs by LC-MS/MS analysis; assay type: ADME, organism-based; settings: in vivo
[2] = fCmax in dog at 1 mg/kg, po measured after 4 hrs using spray-dried dispersion formulation; assay type: ADME, organism-based, Canis lupus familiaris; settings: in vivo
How it was run: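 Dogs from the crossover cardiovascular telemetry study (N=4), dosed orally at 0.3, 1 and 3 mg/kg; unbound Cmax extrapolated from 4 h post-dose in-life plasma samples.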

[3] = molecular target: T1, Muscarinic acetylcholine receptor M4 (Homo sapiens, UniProt P08173); test: Agonist activity at human recombinant muscarinic M4 receptor stably expressed in HEK cells assessed as increase in cAMP accumulation up to 10 uM measured after 10 mins by GloSensor cAMP Assay; assay type: cell-based
T1 sequence (P08173 whole entry): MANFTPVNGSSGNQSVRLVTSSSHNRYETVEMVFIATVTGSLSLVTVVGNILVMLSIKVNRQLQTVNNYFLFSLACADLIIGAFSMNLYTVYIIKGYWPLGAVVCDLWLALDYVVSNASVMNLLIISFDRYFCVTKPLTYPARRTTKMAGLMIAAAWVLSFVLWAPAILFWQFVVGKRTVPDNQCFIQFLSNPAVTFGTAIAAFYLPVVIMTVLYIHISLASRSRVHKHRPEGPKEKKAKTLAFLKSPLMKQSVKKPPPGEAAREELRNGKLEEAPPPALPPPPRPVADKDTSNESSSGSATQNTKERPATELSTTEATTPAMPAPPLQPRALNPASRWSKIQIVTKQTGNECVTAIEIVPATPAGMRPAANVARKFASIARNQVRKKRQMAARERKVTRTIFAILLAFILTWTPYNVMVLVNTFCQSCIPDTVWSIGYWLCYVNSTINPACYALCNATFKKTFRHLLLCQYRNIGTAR

[4] = Ratio of fAUC in monkey brain to plasma; assay type: ADME, cell-free, Macaca mulatta; settings: rhesus monkey, brain and plasma; read-out: Ratio AUC
[5] = Unbound plasma concentration in […] in Sprague-Dawley rat model at 1 mg/kg, sc measured after 1.67 hrs; assay type: ADME, organism-based; settings: in vivo
How it was run: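 Randomly selected animals (N=2/dose) at the end of the rat PPI study, T = 1.67 h. Dosed subcutaneously as a suspension in 0.5% methylcellulose in water. Plasma and brain concentrations were averaged.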

[6] = fCmax in rat at 3 mg/kg, po administered for 14 days; assay type: ADME, organism-based; settings: in vivo, 336 h, time 14 day
How it was run: (§1)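 2-week repeat oral dosing in rats, 0.5% methylcellulose formulation; N=4/sex/dose; doses 3, 10, 30 (males)/15 (females) mg/kg; unbound exposures reported per dose and sex.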

[7] = fCmax in dog at 15 mg/kg, po using spray-dried dispersion formulation; assay type: ADME, organism-based, Canis lupus familiaris; settings: in vivo
[8] = Toxicity in dog assessed as emesis at 15 mg/kg, po using spray-dried dispersion formulation; assay type: organism-based, Canis lupus familiaris; settings: in vivo
How it was run: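 Dogs received single escalating oral doses as a spray-dried dispersion (10% drug loading with HPMCAS-M). The dispersion was suspended in 0.5 wt% methylcellulose/0.5 wt% HPMCAS in 20 mM tris buffer, pH 7.4. One dog per sex per dose was used, and clinical signs were recorded.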

[9] = fAUC (0 to 24 hrs) in rat at 3 mg/kg, po administered for 14 days; assay type: ADME, organism-based; settings: in vivo, 336 h, time 14 day; how it was run: as §1
[10] = fAUC (0 to 24 hrs) in rat at 10 mg/kg, po administered for 14 days; assay type: ADME, organism-based; settings: in vivo, 336 h, time 14 day; how it was run: as §1
[11] = Toxicity in dog assessed as salivation at 3 mg/kg, po using spray-dried dispersion formulation; assay type: organism-based, Canis lupus familiaris; settings: in vivo
[12] = Toxicity in male Beagle dog assessed as effect on heart rate at 3 mg/kg, po observed upto 9 hrs post last dose by telemetry; assay type: organism-based, Canis lupus familiaris; settings: in vivo
How it was run: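 Crossover telemetry study in dogs at three oral doses (0.3, 1 and 3 mg/kg), N=4. Endpoints were blood pressure, maximum systolic left ventricular pressure, LV +dP/dt max, activity, heart rate, and RR, QT and QTc intervals, followed up to 9 h post dose.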

[13] = fAUC (0 to 24 hrs) in dog at 5 mg/kg, po using spray-dried dispersion formulation; assay type: ADME, organism-based, Canis lupus familiaris; settings: in vivo
[14] = Ratio of fAUC in rat brain to plasma; assay type: ADME, cell-free; settings: brain and plasma, read-out: Ratio AUC
[15] = molecular target: Muscarinic acetylcholine receptor M3 (Homo sapiens, UniProt P20309); test: Positive allosteric modulation of muscarinic M3 receptor (unknown origin) assessed as increase in ACh-induced displacement of [3H]-NMS from M2 receptor
How it was run: (§2)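 Cell lines expressing M2 or M3 were used for [3H]NMS binding. Inhibition of binding by ACh was measured in the presence of fixed compound concentrations of 10, 3, 1, 0.3, 0.1 and 0 µM.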

[16] = Ratio of fAUC in C57BL/6 mouse brain to plasma; assay type: ADME, cell-free; settings: brain and plasma, read-out: Ratio AUC
[17] = molecular target: T2, Muscarinic acetylcholine receptor M2 (Homo sapiens, UniProt P08172); test: Positive allosteric modulation of muscarinic M2 receptor (unknown origin) assessed as increase in ACh-induced displacement of [3H]-NMS from M2 receptor; how it was run: as §2
T2 sequence (P08172 whole entry): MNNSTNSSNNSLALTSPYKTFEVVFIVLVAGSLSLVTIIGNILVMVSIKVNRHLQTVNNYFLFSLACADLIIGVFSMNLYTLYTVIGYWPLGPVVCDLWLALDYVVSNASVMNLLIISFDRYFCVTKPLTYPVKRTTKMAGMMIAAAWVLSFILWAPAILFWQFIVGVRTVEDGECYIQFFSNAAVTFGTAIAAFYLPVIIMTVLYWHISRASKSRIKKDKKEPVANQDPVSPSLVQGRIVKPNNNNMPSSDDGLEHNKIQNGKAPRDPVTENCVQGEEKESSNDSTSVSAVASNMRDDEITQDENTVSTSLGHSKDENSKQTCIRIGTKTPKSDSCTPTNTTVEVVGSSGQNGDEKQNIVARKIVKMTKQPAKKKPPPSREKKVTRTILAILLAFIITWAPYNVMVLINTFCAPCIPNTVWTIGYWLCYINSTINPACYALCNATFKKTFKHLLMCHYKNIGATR

[18] = Unbound plasma concentration in CD-1 mouse at 1 mg/kg, sc measured after 2 hrs by LC-MS/MS analysis; assay type: ADME, organism-based; settings: in vivo
[19] = Toxicity in rat at 3 mg/kg, po administered for 14 days; assay type: organism-based; settings: in vivo, 336 h, time 14 day
How it was run: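 Two-week repeat-dose toxicity study in rats. Oral dosing in 0.5% methylcellulose at 3, 10, 30 (males)/15 (females) mg/kg, N=4/sex/dose. Food intake, body weight gain and histopathology were assessed.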

[20] = Thermodynamic solubility of compound at pH 6.5; assay type: physicochemical; settings: buffer, read-out: Therm_solubility

Chain of Muscarinic acetylcholine receptor M3 (P20309 whole entry): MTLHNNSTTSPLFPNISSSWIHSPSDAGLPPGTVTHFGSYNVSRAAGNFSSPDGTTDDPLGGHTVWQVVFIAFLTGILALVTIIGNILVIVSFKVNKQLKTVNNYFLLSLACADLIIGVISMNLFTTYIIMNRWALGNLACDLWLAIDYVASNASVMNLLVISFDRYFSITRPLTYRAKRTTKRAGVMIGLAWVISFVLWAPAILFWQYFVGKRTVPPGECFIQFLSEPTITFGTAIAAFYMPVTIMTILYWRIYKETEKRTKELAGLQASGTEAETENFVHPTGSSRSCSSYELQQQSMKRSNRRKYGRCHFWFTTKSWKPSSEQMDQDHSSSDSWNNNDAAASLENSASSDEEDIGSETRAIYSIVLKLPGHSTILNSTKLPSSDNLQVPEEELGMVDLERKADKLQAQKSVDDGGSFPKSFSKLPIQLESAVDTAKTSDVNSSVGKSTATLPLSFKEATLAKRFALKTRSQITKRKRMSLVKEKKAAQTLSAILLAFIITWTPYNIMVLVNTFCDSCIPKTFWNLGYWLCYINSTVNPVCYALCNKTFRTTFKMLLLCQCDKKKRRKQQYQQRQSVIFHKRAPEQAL

In the case of `Cc1cnc(C(=O)N[C@H]2CCOC[C@@H]2O)cc1Cc1ccc(-c2cscn2)cc1`, the “Drug uptake(free)” value [1] is reported as 195 nM, the fCmax [2] is reported as 169 nM and the Activity [3] is reported as “Not Active”. For the same compound, the Kp uu [4] was 0.51, the “Cp(f)” value [5] was 45.6 nM and the fCmax [6] was 195 nM. For the same compound, the fCmax [7] was 1050 nM, the Activity [8] was “Toxic” and the fAUC [9] was 1.856 µM·h. The fAUC [10] was 5.739 µM·h, the Activity [11] was “Toxic” and the Activity [12] was 25 bpm. The fAUC [13] was 5.861 µM·h, the Kp uu [14] was 0.34 and the Activity [15] was “Not Active”. For the same compound, the Kp uu [16] was 0.34, the Activity [17] was “Not Active” and the “Cp(f)” value [18] was 42.1 nM. The Activity [19] was “Non-Toxic” and the solubility thermodynamic [20] was 2.7 µg/mL (≈ 6.59 µM).
